Laboratory results as given in ChEMBL document CHEMBL4190362, “Synthesis, biological evaluation and quantitative structure-active relationships of 1,3-thiazolidin-4-one derivatives. A promising chemical scaffold endowed with high antifungal potency and low cytotoxicity” (Eur J Med Chem, 2017).

Key:
Staphylococcus aureus = assay: Antibacterial activity against Staphylococcus aureus assessed as inhibition of microbial growth incubated for 18 to 22 hrs by broth microdilution method; type: functional
In short: (§1)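 Broth microdilution in Mueller-Hinton II broth following NCCLS recommendations; compounds dissolved in DMSO.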

Staphylococcus warneri = assay: Antibacterial activity against Staphylococcus warneri assessed as inhibition of microbial growth incubated for 18 to 22 hrs by broth microdilution method; type: functional; in short: as §1
Enterococcus faecalis = assay: Antibacterial activity against Streptococcus faecalis assessed as inhibition of microbial growth incubated for 18 to 22 hrs by broth microdilution method; type: functional; in short: as §1
Escherichia coli = assay: Antibacterial activity against Escherichia coli assessed as inhibition of microbial growth incubated for 18 to 22 hrs by broth microdilution method; type: functional; in short: as §1
Proteus mirabilis = assay: Antibacterial activity against Proteus mirabilis assessed as inhibition of microbial growth incubated for 18 to 22 hrs by broth microdilution method; type: functional; in short: as §1
Enterobacter = assay: Antibacterial activity against Enterobacter spp. assessed as inhibition of microbial growth incubated for 18 to 22 hrs by broth microdilution method; type: functional; in short: as §1
Klebsiella oxytoca = assay: Antibacterial activity against Klebsiella oxytoca assessed as inhibition of microbial growth incubated for 18 to 22 hrs by broth microdilution method; type: functional; in short: as §1
Candida albicans = assay: Antifungal activity against Candida albicans clinical isolates assessed as inhibition of microbial growth incubated for 24 hrs by broth microdilution method; type: functional
In short: (§2)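 Twenty-two clinical Candida isolates (8 C. albicans, 4 C. glabrata, 3 C. tropicalis, 3 C. krusei, 2 C. parapsilosis, 2 C. sake) were identified by colony morphology and biochemistry and subcultured at 35 °C for purity. Compounds were dissolved in DMSO and tested by broth microdilution in Sabouraud dextrose broth per NCCLS/CLSI/EUCAST guidance. Values are geometric mean MIC per species (µg/mL).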

Nakaseomyces glabratus = assay: Antifungal activity against Candida glabrata clinical isolates assessed as inhibition of microbial growth incubated for 24 hrs by broth microdilution method; type: functional; in short: as §2
Candida tropicalis = assay: Antifungal activity against Candida tropicalis clinical isolates assessed as inhibition of microbial growth incubated for 24 hrs by broth microdilution method; type: functional; in short: as §2
Pichia kudriavzevii = assay: Antifungal activity against Candida krusei clinical isolates assessed as inhibition of microbial growth incubated for 24 hrs by broth microdilution method; type: functional; in short: as §2
Candida parapsilosis = assay: Antifungal activity against Candida parapsilosis clinical isolates assessed as inhibition of microbial growth incubated for 24 hrs by broth microdilution method; type: functional; details: Lodderomyces parapsilosis; in short: as §2
[Candida] sake = Antifungal activity against Candida sake clinical isolates assessed as inhibition of microbial growth incubated for 24 hrs by broth microdilution method; type: functional; details: Fermentozyma sake; in short: as §2
[1] = test system: Streptococcus alpha-hemolyticus (Streptococcus sp.); assay: Antibacterial activity against Streptococcus Streptococcus alpha hemolyticus assessed as inhibition of microbial growth incubated for 18 to 22 hrs by broth microdilution method

SMILES	MIC (Staphylococcus aureus)	MIC (Staphylococcus warneri)	MIC (Enterococcus faecalis)	MIC (Escherichia coli)	MIC (Proteus mirabilis)	MIC (Enterobacter)	MIC (Klebsiella oxytoca)	MIC (Candida albicans)	MIC (Nakaseomyces glabratus)	MIC (Candida tropicalis)	MIC (Pichia kudriavzevii)	MIC (Candida parapsilosis)	MIC ([Candida] sake)	MIC [1]
O=C1CS/C(=N/N=C\c2c[nH]c3ccccc23)N1	≥ 256 µg/mL	≥ 256 µg/mL	≥ 256 µg/mL	≥ 256 µg/mL	≥ 256 µg/mL	≥ 256 µg/mL	≥ 256 µg/mL	128 µg/mL	16 µg/mL	8 µg/mL	16 µg/mL	256 µg/mL	256 µg/mL	≥ 256 µg/mL
O=C1CS/C(=N/N=C\c2cccs2)N1	≥ 256 µg/mL	≥ 256 µg/mL	≥ 256 µg/mL	≥ 256 µg/mL	≥ 256 µg/mL	≥ 256 µg/mL	≥ 256 µg/mL	256 µg/mL	256 µg/mL	256 µg/mL	256 µg/mL	256 µg/mL	256 µg/mL	≥ 256 µg/mL
O=C1CSC(NN=C2CCCCC2)=N1	≥ 256 µg/mL	≥ 256 µg/mL	≥ 256 µg/mL	≥ 256 µg/mL	≥ 256 µg/mL	≥ 256 µg/mL	≥ 256 µg/mL	64 µg/mL	64 µg/mL	64 µg/mL	256 µg/mL	256 µg/mL	256 µg/mL	≥ 256 µg/mL
O=C1CSC(NN=C2CCCCCC2)=N1	≥ 256 µg/mL	≥ 256 µg/mL	≥ 256 µg/mL	≥ 256 µg/mL	≥ 256 µg/mL	≥ 256 µg/mL	≥ 256 µg/mL	8 µg/mL	8 µg/mL	8 µg/mL	8 µg/mL	8 µg/mL	8 µg/mL	≥ 256 µg/mL
C=CCC/C(C)=N\N=C1/NC(=O)CS1	≥ 256 µg/mL	≥ 256 µg/mL	≥ 256 µg/mL	≥ 256 µg/mL	≥ 256 µg/mL	≥ 256 µg/mL	≥ 256 µg/mL	2 µg/mL	2 µg/mL	2 µg/mL	2 µg/mL	2 µg/mL	4 µg/mL	≥ 256 µg/mL
C/C(=N\N=C1/NC(=O)CS1)c1cc2ccccc2o1	≥ 256 µg/mL	≥ 256 µg/mL	≥ 256 µg/mL	≥ 256 µg/mL	≥ 256 µg/mL	≥ 256 µg/mL	≥ 256 µg/mL	2 µg/mL	8 µg/mL	2 µg/mL	2 µg/mL	2 µg/mL	2 µg/mL	≥ 256 µg/mL
CC(C)(C)C1CCCC/C1=N/N=C1\NC(=O)CS1 (stereo not given)	≥ 256 µg/mL	≥ 256 µg/mL	≥ 256 µg/mL	≥ 256 µg/mL	≥ 256 µg/mL	≥ 256 µg/mL	≥ 256 µg/mL	8 µg/mL	8 µg/mL	8 µg/mL	2 µg/mL	2 µg/mL	2 µg/mL	≥ 256 µg/mL
C/C(=N/N=C1\NC(=O)CS1)c1cccc([N+](=O)[O-])c1	≥ 256 µg/mL	≥ 256 µg/mL	≥ 256 µg/mL	≥ 256 µg/mL	≥ 256 µg/mL	≥ 256 µg/mL	≥ 256 µg/mL	2 µg/mL	4 µg/mL	2 µg/mL	4 µg/mL	2 µg/mL	2 µg/mL	≥ 256 µg/mL
C/C(=N/N=C1\NC(=O)CS1)c1cc2ccccc2oc1=O	≥ 256 µg/mL	≥ 256 µg/mL	≥ 256 µg/mL	≥ 256 µg/mL	≥ 256 µg/mL	≥ 256 µg/mL	≥ 256 µg/mL	256 µg/mL	16 µg/mL	256 µg/mL	256 µg/mL	256 µg/mL	256 µg/mL	≥ 256 µg/mL
O=C1CS/C(=N/N=C\c2cccnc2)N1	≥ 256 µg/mL	≥ 256 µg/mL	≥ 256 µg/mL	≥ 256 µg/mL	≥ 256 µg/mL	≥ 256 µg/mL	≥ 256 µg/mL	8 µg/mL	8 µg/mL	16 µg/mL	16 µg/mL	16 µg/mL	16 µg/mL	≥ 256 µg/mL
C/C(CC(C)C)=N/N=C1\NC(=O)CS1	≥ 256 µg/mL	≥ 256 µg/mL	≥ 256 µg/mL	≥ 256 µg/mL	≥ 256 µg/mL	≥ 256 µg/mL	≥ 256 µg/mL	2 µg/mL	2 µg/mL	2 µg/mL	2 µg/mL	2 µg/mL	2 µg/mL	≥ 256 µg/mL
O=C1CS/C(=N/N=C\c2ccc3c(c2)OCO3)N1	≥ 256 µg/mL	≥ 256 µg/mL	≥ 256 µg/mL	≥ 256 µg/mL	≥ 256 µg/mL	≥ 256 µg/mL	≥ 256 µg/mL	256 µg/mL	256 µg/mL	256 µg/mL	256 µg/mL	256 µg/mL	256 µg/mL	≥ 256 µg/mL
C/C(=N/N=C1\NC(=O)CS1)c1ccc([N+](=O)[O-])cc1	≥ 256 µg/mL	≥ 256 µg/mL	≥ 256 µg/mL	≥ 256 µg/mL	≥ 256 µg/mL	≥ 256 µg/mL	≥ 256 µg/mL	4 µg/mL	8 µg/mL	8 µg/mL	4 µg/mL	16 µg/mL	16 µg/mL	≥ 256 µg/mL
CC/C(C)=N\N=C1/NC(=O)CS1	≥ 256 µg/mL	≥ 256 µg/mL	≥ 256 µg/mL	≥ 256 µg/mL	≥ 256 µg/mL	≥ 256 µg/mL	≥ 256 µg/mL	8 µg/mL	2 µg/mL	2 µg/mL	2 µg/mL	2 µg/mL	2 µg/mL	≥ 256 µg/mL
CC1=C(/C=N\N=C2/NC(=O)CS2)C(C)(C)CC=C1	≥ 256 µg/mL	≥ 256 µg/mL	≥ 256 µg/mL	≥ 256 µg/mL	≥ 256 µg/mL	≥ 256 µg/mL	≥ 256 µg/mL	2 µg/mL	2 µg/mL	16 µg/mL	2 µg/mL	16 µg/mL	2 µg/mL	≥ 256 µg/mL
